Data taken from ChEMBL document CHEMBL1148767, “Synthesis and biological evaluation of the mitochondrial complex 1 inhibitor 2-[4-(4-fluorobutyl)benzylsulfanyl]-3-methylchromene-4-one as a potential cardiac positron emission tomography tracer” (J Med Chem, 2007).

Assays:
[1] = Inhibition of bovine mitochondrial MC1; design: species or system Bos taurus
Outline: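 Submitochondrial particles were sonicated from bovine heart mitochondria, final 45 µg/mL. Medium was 50 mM K2HPO4 pH 7.4, 0.4 µM antimycin A and 2 mM KCN. Inhibitor preincubated 4 min at varying concentrations. Reaction started with 100 µM decyl ubiquinone and 50 µM NADH at 37 °C. NADH oxidation read at 340 nm for 120 s. IC50 is 50% inhibition, referenced to a concurrent rotenone standard.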

Brain [2] = assay: Biodistribution in Sprague-Dawley rat brain at 15 uCi, iv after 120 mins; type: ADME, organism-based; details: in vivo, 2 h
Outline: (§1)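 Male SD rats (300-400 g) anesthetized with sodium pentobarbital (50 mg/kg ip), left femoral vein cannulated. About 15 µCi of 18F tracer (specific activity 750-2000 Ci/mmol) in 0.3 mL 10% ethanol saline given iv. Sacrificed in CO2 at 30 or 120 min (n = 5 per time point). Tissues weighed, gamma-counted, decay-corrected, and expressed as %ID/g ± SD.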

Liver [3] = assay: Biodistribution in Sprague-Dawley rat liver at 15 uCi, iv after 120 mins; type: ADME, organism-based; details: in vivo, 2 h; outline: as §1
Muscle tissue [4] = assay: Biodistribution in Sprague-Dawley rat muscle at 15 uCi, iv after 120 mins; type: ADME, organism-based; details: in vivo, 2 h; outline: as §1
Brain [5] = assay: Biodistribution in Sprague-Dawley rat brain at 15 uCi, iv after 30 mins; type: ADME, organism-based; details: in vivo, 0.5 h; outline: as §1
Spleen [6] = assay: Biodistribution in Sprague-Dawley rat spleen at 15 uCi, iv after 30 mins; type: ADME, organism-based; details: in vivo, 0.5 h; outline: as §1
Blood [7] = assay: Biodistribution in Sprague-Dawley rat blood at 15 uCi, iv after 120 mins; type: ADME, organism-based; details: in vivo, 2 h; outline: as §1
Lung [8] = assay: Biodistribution in Sprague-Dawley rat lung at 15 uCi, iv after 120 mins; type: ADME, organism-based; details: in vivo, 2 h; outline: as §1
Femur [9] = assay: Biodistribution in Sprague-Dawley rat femur at 15 uCi, iv after 30 mins; type: ADME, organism-based; details: in vivo, 0.5 h; outline: as §1
Blood [10] = assay: Biodistribution in Sprague-Dawley rat blood at 15 uCi, iv after 30 mins; type: ADME, organism-based; details: in vivo, 0.5 h; outline: as §1
Heart [11] = assay: Biodistribution in Sprague-Dawley rat heart at 15 uCi, iv after 120 mins; type: ADME, organism-based; details: in vivo, 2 h; outline: as §1
Spleen [12] = assay: Biodistribution in Sprague-Dawley rat spleen at 15 uCi, iv after 120 mins; type: ADME, organism-based; details: in vivo, 2 h; outline: as §1
Kidney [13] = assay: Biodistribution in Sprague-Dawley rat kidney at 15 uCi, iv after 120 mins; type: ADME, organism-based; details: in vivo, 2 h; outline: as §1
Heart [14] = assay: Biodistribution in Sprague-Dawley rat heart at 15 uCi, iv after 30 mins; type: ADME, organism-based; details: in vivo, 0.5 h; outline: as §1
Femur [15] = assay: Biodistribution in Sprague-Dawley rat femur at 15 uCi, iv after 120 mins; type: ADME, organism-based; details: in vivo, 2 h; outline: as §1
Muscle tissue [16] = assay: Biodistribution in Sprague-Dawley rat muscle at 15 uCi, iv after 30 mins; type: ADME, organism-based; details: in vivo, 0.5 h; outline: as §1
Liver [17] = assay: Biodistribution in Sprague-Dawley rat liver at 15 uCi, iv after 30 mins; type: ADME, organism-based; details: in vivo, 0.5 h; outline: as §1
Kidney [18] = assay: Biodistribution in Sprague-Dawley rat kidney at 15 uCi, iv after 30 mins; type: ADME, organism-based; details: in vivo, 0.5 h; outline: as §1
Lung [19] = assay: Biodistribution in Sprague-Dawley rat lung at 15 uCi, iv after 30 mins; type: ADME, organism-based; details: in vivo, 0.5 h; outline: as §1

In the case of C=C(C)[C@H]1Cc2c(ccc3c2O[C@@H]2COc4cc(OC)c(OC)cc4[C@@H]2C3=O)O1 [ROTENONE], the IC50 [1] is reported as 16 nM.
CC(C)(C)c1ccc(CSc2cnn(C(C)(C)C)c(=O)c2Cl)cc1 [PYRIDABEN] gave an IC50 [1] of 8 nM.
Work on Cc1c(SCc2ccc(CCCC[18F])cc2)oc2ccccc2c1=O yielded a Drug uptake (Brain [2]) of 0.17 % ID/g, a Drug uptake (Liver [3]) of 0.6 % ID/g and a Drug uptake (Muscle tissue [4]) of 0.09 % ID/g. For the same compound, the Drug uptake (Brain [5]) was 0.26 % ID/g, the Drug uptake (Spleen [6]) was 0.41 % ID/g and the Drug uptake (Blood [7]) was 0.06 % ID/g. The Drug uptake (Lung [8]) was 0.12 % ID/g, the Drug uptake (Femur [9]) was 0.36 % ID/g and the Drug uptake (Blood [10]) was 0.11 % ID/g. For the same compound, the Drug uptake (Heart [11]) was 1.52 % ID/g, the Drug uptake (Spleen [12]) was 0.09 % ID/g and the Drug uptake (Kidney [13]) was 0.59 % ID/g. For the same compound, the Drug uptake (Heart [14]) was 2.24 % ID/g, the Drug uptake (Femur [15]) was 0.74 % ID/g and the Drug uptake (Muscle tissue [16]) was 0.06 % ID/g. For the same compound, the Drug uptake (Liver [17]) was 2 % ID/g, the Drug uptake (Kidney [18]) was 1.93 % ID/g and the Drug uptake (Lung [19]) was 0.32 % ID/g.
With Cc1c(SCc2ccc(OCC(C)F)cc2)oc2ccccc2c1=O (stereo unspecified) the IC50 [1] was 16 nM.
For CCCCc1ccc(CSc2oc3ccccc3c(=O)c2C)cc1, the IC50 [1] was 52 nM.
For CC(C)(C)c1ccc(CCOc2ncnc3ccccc23)cc1 [FENAZAQUIN], the IC50 [1] was 90 nM.
Cc1c(NCc2ccc(CCCCF)cc2)oc2ccccc2c1=O showed an IC50 [1] of 133 nM.
CCCCc1ccc(COc2oc3ccccc3c(=O)c2C)cc1 gave an IC50 [1] of 60 nM.
Cc1c(SCc2ccc(C(C)(C)C)cc2)oc2ccccc2c1=O showed an IC50 [1] of 52 nM.
Cc1c(SCc2ccc(COCCF)cc2)oc2ccccc2c1=O gave an IC50 [1] of 15 nM.
Work on CCCCc1ccc(CNc2oc3ccccc3c(=O)c2C)cc1 yielded an IC50 [1] of 57 nM.
In the case of Cc1c(SCc2ccc(CCCCF)cc2)oc2ccccc2c1=O, the IC50 [1] is reported as 9 nM.
Compound Cc1c(OCc2ccc(CCCCF)cc2)oc2ccccc2c1=O has an IC50 [1] of 33 nM.
Cc1c(SCc2ccc(CCCCOCCF)cc2)oc2ccccc2c1=O showed an IC50 [1] of 197 nM.
